High-throughput results (PubChem BioAssay)
A selection: hits, their analogues and other compounds. The true share with any hit is near 2.5%.
miR122 inh: miR-122 inhibition in Huh7 cells; activation (reporter increase), % at 12.5 µM; Huh7 miR-122 Renilla luciferase sensor, 48 h; neutral wells = 0, positive control = 100; 0.3% of 340,000 active;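 active = mean replicate activation score at least 90 and every replicate individually at or above 90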;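 note: higher luciferase means less miR-122 activity so hits act as miR-122 inhibitors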
S100A4 MyoIIA: inhibitors of human S100A4 binding to myosin IIA peptide; S100A4/TAMRA-MyoIIA peptide fluorescence polarization; P26447; inhibition, % at 10.7 µM; 0.14% of 360,000 active; AID 652163;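 active = mean inhibition of at least 70% across replicates, with every replicate also reaching that level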
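Material: S100A4 monomer (human). Medium: Calcium-containing HEPES buffer, pH 7.2. Probe or stimulus: labelled myosin peptide probe, 5 nM. Compound dosing: one concentration per compound. Timing: polarization read 5 min after assay mix addition, stable 5–60 min. Benchmarks: DMSO as neutral control, TFP as positive control.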
SIRT5 block: sirtuin-5 (human) deacylase inhibition. Purified SirT5, succinyl-peptide AMC, trypsin-coupled fluorescence. inhibition, % at 15 µM. 1.1% of 330,000 active. Q9NXA8; in the data active = inhibition above about 15%
Target sequence (Q9NXA8 whole entry, looked up): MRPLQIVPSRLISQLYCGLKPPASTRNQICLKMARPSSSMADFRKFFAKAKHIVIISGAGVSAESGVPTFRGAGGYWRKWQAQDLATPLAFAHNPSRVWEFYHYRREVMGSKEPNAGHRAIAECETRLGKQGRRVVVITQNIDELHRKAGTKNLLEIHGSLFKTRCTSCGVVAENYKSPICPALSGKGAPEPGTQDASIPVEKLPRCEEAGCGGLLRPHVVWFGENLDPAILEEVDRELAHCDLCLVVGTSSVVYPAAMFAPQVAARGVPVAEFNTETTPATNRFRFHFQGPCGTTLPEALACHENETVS
FGF22 binding: shifts melting point of recombinant human FGF22 | recombinant FGF22 thermal shift, SYPRO orange fluorescence; percent of sucrose octasulfate shift, DMSO zero | activity (Tm shift, normalised), % at 9.99 µM | 1.5% of 340,000 active;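 active = mean Tm shift, scaled 0 neutral to 100 positive control, at about 1.3% or above, every replicate too, limit read from the data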
Target sequence (Q9HCT0 whole entry, looked up): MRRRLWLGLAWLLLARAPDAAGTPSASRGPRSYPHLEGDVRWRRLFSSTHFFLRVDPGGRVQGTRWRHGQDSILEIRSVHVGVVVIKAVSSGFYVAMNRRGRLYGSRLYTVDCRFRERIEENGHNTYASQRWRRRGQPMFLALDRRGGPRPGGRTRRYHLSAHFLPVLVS
E-sel inducer: induces E-selectin expression in human endothelial cells | P16581 | HUVEC E-selectin immunofluorescence imaging; normalized: neutral wells 0, TNF-alpha wells 100 | 0.37% of 260,000 active | activation, % at 7.58 µM;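 active = mean E-selectin-positive cell signal at least 10% of the positive control, reached in at least 60% of replicates, without over 20% cell loss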
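Assay system: HUVEC, human umbilical vein endothelial cells / Amount: 3,000 HUVEC/well / Controls: TNF-alpha positive control, DMSO neutral control / Compound dosing: single concentration / Medium: EGM-2 over gelatin coat / Evaluation: percent E-selectin-positive cells / Signal: immunofluorescence imaging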
* = called active by the depositor; / = not tested or not shown; ! = not confirmed by another sample; [ ] = remark or other dose.

SMILES	miR122 inh	S100A4 MyoIIA	SIRT5 block	FGF22 binding	E-sel inducer
O=C(COc1ccccc1)Nc1ncn[nH]1	-3.2	-9.1	29.6*	0.1	-0.5
C[C@@H]1CN([C@H](C)CO)C(=O)c2c(c3ccccc3n2C)-c2ccccc2CO[C@@H]1CN(C)S(=O)(=O)c1ccc(Cl)cc1	/	12.4	18.6*	-0.1	-0.5
O=C(CSc1nnnn1C1CCCCC1)Nc1ccc(F)cc1	/	-2.8	-1.4	43.1*	2.3
Cc1noc(C)c1S(=O)(=O)Nc1ccc2c(c1)C(=O)N([C@@H](C)CO)C[C@@H](C)[C@@H](CN(C)Cc1ccc3c(c1)OCO3)O2	13.6[16.7 µM]	-0.6	2.3	0.5	33.0*
CCCN1[C@@H]2c3ccc(/C=C/c4ccccc4)c(=O)n3C[C@@H]2[C@@H](CO)[C@@H]1C(=O)NCC	3.2[16.7 µM]	-13.0	-38.4	-0.1	0.1
COc1ccccc1C(=O)Nc1ccc2[nH]ncc2c1	-0.2	-8.9	-0.5	-0.2	/
O=C(Nc1nccs1)c1ccc(Br)o1	0.9	/	/	/	/
COc1ccc(C(C)(O)c2nc(-c3cccs3)cs2)cc1 (centres undefined)	17.6	182.2*	-1.1	-0.2	1.7
O=C1NCCNC(=O)c2ccccc2OCCOc2ccccc21	/	0.9	-0.2	0.8	/
Cc1cc(C)cc(NC(=S)NCc2ccncc2)c1	/	0.6	4.0	43.8*	/
O=C(CN1CCOCC1)N[C@H]1CC[C@@H](CCNC(=O)Nc2cc(F)ccc2F)O[C@@H]1CO	/	-3.3	-0.6	0.1	-0.1
C[C@H](CO)N1C[C@H](C)[C@@H](CN(C)Cc2ccc(F)cc2)Oc2ncc(C#Cc3cccnc3)cc2C1=O	/	9.7	1.9	-0.2	0.4
Cc1c(C(=O)c2ccc(N(C)C)cc2)c2ccccn2c1CCC#N	6.9	-4.1	112.1*	-0.3	/
Cc1cc(NC(=O)c2ccc(N3C(=O)C4C5C=CC(C5)C4C3=O)cc2)no1 (centres undefined)	/	0.5	-2.8	44.3*	/
CCCCOc1ccc(/C=C/C(=O)OCC(=O)N2CC(=O)Nc3ccccc32)cc1OCC	/	15.0	17.0*	-0.8	/
CCOc1ccc(N=C2SCCCN2C(=O)c2c(CC)noc2C)cc1	/	7.4	-4.1	0.5	-0.5
C[C@@H]1CN([C@H](C)CO)S(=O)(=O)c2ccc(-c3ccc(F)cc3)cc2O[C@@H]1CN(C)CC1CC1	5.6[16.7 µM]	-24.4	-1.6	0.2	91.8*
COc1ccc(S(=O)(=O)N2CCC3(CC2)OCCN3S(=O)(=O)c2cccs2)cc1	75.3	-0.4	-3.3	/	-2.5
Cc1ccc(OCCCC(=O)Nc2ccc(S(N)(=O)=O)cc2)cc1	4.6	2.2	2.1	43.4*	/
COc1ccc2c3c(n(C)c2c1)[C@@H](CO)N(Cc1ccccc1OC)CC31CCN(C(=O)C2CC2)CC1	/	3.4	-1.0	0.3	-1.0
C[C@@H]1CN([C@@H](C)CO)S(=O)(=O)c2ccc(-c3ccc(F)cc3)cc2O[C@@H]1CN(C)S(C)(=O)=O	21.8[16.7 µM]	3.3	10.1	-0.1	-0.5
O=C(NCc1ccc2c(c1)OCO2)c1ccccc1	/	-3.2	-3.0	40.7	1.4
CCn1c(C)cc(/C=C2/SC(=S)N(CC(=O)O)C2=O)c1C	/	-6.4	15.4*	0.3	-5.8
O=C(COc1cccc(F)c1)Nc1nc(-c2ccccn2)cs1	7.3	0.3	/	43.7*	1.5
O=C1CN(C(=O)COC(=O)c2cccs2)c2ccccc2N1	0.9	-4.3	-13.2	0.2	80.0*
